Compound activity (PubChem)
Most compounds without a hit are left out; they make up all but 5.3% or so of the library.
Beta cell apopt – blocks beta cell apoptosis | 300,000 compounds, 0.8% hits | protection from apoptosis, % (concentration not given with the values) | INS-1E cytokine-induced death, ATP luminescence, 48 h; percent of positive-control rescue, neutral wells zero;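 active means Every replicate reaches about 75%, or at least half do and their mean reaches it too, limit read from the data; inconclusive means At least half of replicates reach the limit but their mean does not; inactive means Under half of replicates reach the limit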;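 further: 0% = cytokine-treated negative control wells and 100% = positive control rescue; higher means more ATP so stronger rescue from cytokine killing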
CSC inhib – blocks cancer stem cells. cancer stem cell-like cells viability, luminescence. AID 2717. 300,000 compounds, 1.1% hits. inhibition, % at 7.5 µM; in the data active means inhibition above about 75%; inconclusive means no clear call, values can overlap the other calls; tested in HMLE shEcad cells
NALP3 yeast inh – blocks the NALP3 inflammasome reconstituted in yeast; Yeast reconstituted NLRP3/ASC/caspase-1, beta-gal luminescence, 24 h; inhibition, % at 10 µM; 330,000 compounds, 0.39% hits;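 active means inhibition of 50% or more; inactive means inhibition below 50%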;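 further: plate controls were induced DMSO wells for no effect and uninduced yeast grown without galactose for full effect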
Calb FLC – affects C. albicans growth with fluconazole; growth inhibition, % (test concentration not listed); C. albicans CaCi-2 (fluconazole-resistant clinical isolate) + fluconazole, Alamar Blue growth, 48 h; 300,000 compounds, 0.57% hits;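 active means growth inhibition above about 58% in most replicates, limit read from the data, passing the limit was not always enough; inconclusive means exactly half the replicates above a set limit; inactive means most replicates below a set limit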;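 further: all wells also contain fluconazole at 8 µg/ml as a sub-toxic cotreatment; 0% = median of DMSO wells and 100% = median of geldanamycin control wells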
T cruzi inh – blocks replication of Trypanosoma cruzi; T. cruzi beta-gal in NIH3T3, luminescence, 90 h; inhibition, % (concentration not given with the values); 300,000 compounds, 1.4% hits; AID 1885;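 active means mean inhibition across valid replicates above about 55%, limit read from the data; inconclusive means mean below that limit but half or more replicates reach it; inactive means mean below it, under half of replicates reach it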;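 further: signal also drops with host cell toxicity which is not excluded here; 0% = plate median of DMSO wells and 100% = zero luminescence signal; higher percent means less beta-gal luminescence so fewer parasites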
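System – NIH/3T3 host cells with β-galactosidase reporter T. cruzi · Doses – single 50 nL compound addition per well in DMSO · Reagent – 5000 T. cruzi trypomastigotes/well · Medium – Low-serum DMEM with 2% FBS · Timing – ≥90 h infection period, 3 h prior cell attachment · Evaluation – parasite load inhibition, % · Technique – GalScreen luminescence, 60 min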
Mdm2 MdmX PPI – human Mdm2/MdmX binding inhibition; AID 485346; 330,000 compounds, 3% hits; SaOS-2 split-luciferase Mdm2/MdmX complementation, luminescence; inhibition, % at 8 µM; O15151+Q00987;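 active means inhibition of at least 50% at 8 µM in the primary screen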
Mdm2 MdmX conf – confirmation of human Mdm2/MdmX interaction inhibitors; shares compounds with Mdm2 MdmX PPI; Mdm2-MdmX binding, luminescent assay; inhibition, % at 8 µM; 10,000 compounds, 55% hits; in the data active means inhibition above about 40%
FLuc counter – full-length luciferase inhibition in Mdm2/MdmX counter-screen | SaOS-2 full-length luciferase counterscreen, luminescence | inhibition, % at 8 µM | AID 504607 | shares compounds with Mdm2 MdmX PPI | 6,200 compounds, 77% hits;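 active means mean inhibition at 8 µM reaching about 37%, which flags the compound as non-specific, limit read from the data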;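 further: p53-null SaOS-2 cells with luciferase driven by a doxycycline-inducible promoter; compound on cells about two nights before reading with doxycycline added after day one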
Starred values were filed as active, the others as inactive; ? = inconclusive; . = no result shown.

SMILES	Beta cell apopt	CSC inhib	NALP3 yeast inh	Calb FLC	T cruzi inh	Mdm2 MdmX PPI	Mdm2 MdmX conf	FLuc counter
CC(C)(C)[C@H]1C=C(C(=O)NCc2nc3ccccc3[nH]2)O[C@@H](OCc2ccc(CO)cc2)C1	0.1	-9.5	13.1	5.6	3.8	52.7*	53.5*	92.8*
CCOC(=O)C1(CCOc2ccccc2)CCN(Cc2ccc(O)cc2)CC1	.	.	17.0	8.7	-5.0	22.3	.	.
CCC(C)[C@H](NC(=O)N1CC(=O)Nc2ccccc21)C(=O)N[C@H](Cc1c[nH]c2ccccc12)C(=O)O (some centres undefined)	-1.5	-12.2	3.2	0.1	-0.9	-17.2	.	.
CC(C)N1C/C(=C/c2ccsc2)C(=O)/C(=C/c2ccsc2)C1	-1.4	21.9	16.3	-9.2	23.0	91.7*	6.7	.
Cc1cc(C)n2nc(SCc3cccc(S(=O)(=O)N(C)C)c3)nc2n1	.	16.7	7.1	2.9	19.4	-23.9	.	.
O=c1c(O[C@@H]2O[C@H](CO)[C@@H](O)[C@H](O)[C@H]2O)c(-c2ccc(O)c(O)c2)oc2cc(O)cc(O)c12	.	.	23.2	.	7.5	51.5*	14.8	.
COc1ccc2c(c1)c(C(=O)N/N=C/c1ccc(Br)cc1)c(C)n2C	.	46.6	19.7	1.4	9.6	56.2*	39.5	54.0*
C[C@H](CO)N1C[C@H](C)[C@@H](CN(C)Cc2ccc(C(=O)O)cc2)Oc2c(NC(=O)Cc3ccccc3)cccc2C1=O	-8.9	.	5.3	.	.	11.8	.	.
CC1=CN2C(=N)/C(=C/c3ccc(Sc4ccc(C)cc4)o3)C(=O)N=C2S1	5.2	59.9	33.7	9.7	-20.2	-6.1	.	.
COc1ccc(C(=O)/C(=C/O)N=Nc2ccc(F)cc2)cc1	.	53.0	2.9	-24.2	4.1	-13.9	.	.
Cc1ccnc(N/C=C(\C#N)c2nc(-c3cccc(Br)c3)cs2)c1	-14.5	15.9	9.6	17.3	12.8	53.4*	-4.7	.
CSc1cccc(NC(=S)N(CCCN2CCCC2)Cc2cccn2Cc2ccc(Cl)cc2)c1	3.1	33.5	16.9	-5.8	56.1*	72.9*	43.8*	62.7*
O=C(c1cn(Cc2ccccc2)nc1-c1ccccc1)N1CCN(c2ccccn2)CC1	-1.3	42.2	13.7	.	.	52.6*	50.0*	71.2*
O=[N+]([O-])c1ccc(O)c(/C=N/Nc2ncnc3c2cnn3-c2ccccc2)c1	16.4	104.1*	9.4	37.3	-7.7	90.8*	91.2*	21.3
COc1ccccc1N(Cc1ccccc1)S(=O)(=O)c1cccc(C(=O)Nc2ccc(C)cn2)c1	23.2	2.4	1.7	7.0	62.4*	54.9*	36.5	.
Cc1ccc2c(=O)c(CN3CCCCCC3)c(C)[nH]c2c1C	-10.0	-9.9	16.8	2.7	16.1	3.4	.	.
S=c1[nH]nc(-c2cc(-c3ccccc3)n[nH]2)n1/N=C/C(Br)=C/c1ccccc1	?	83.0*	31.5	-6.1	12.0	99.8*	84.0*	24.2
C=CCN1c2ccccc2[C@]23C[C@@H](C(=O)OC)N(C(=O)OCC)C2=NC(C(=O)OC)=C(C(=O)OC)[C@H]13	-0.5	4.2	17.4	-5.3	-0.9	26.3	.	.
CCOC(=O)c1nn(-c2ccc(Br)cc2)cc1C(=O)c1cccc2ccccc12	-2.2	-10.7	18.9	9.9	5.2	62.0*	5.3	.
CS(=O)(=O)c1ccc(C(=O)OCc2nnc(-c3ccc(Cl)cc3)o2)cc1[N+](=O)[O-]	-15.1	47.6	2.8	2.8	10.0	96.2*	59.6*	15.1
Cc1cccc(N2CCN(S(=O)(=O)c3cc(-c4cc(C)no4)ccc3C)CC2C)c1 (centres undefined)	30.4	52.9	10.7	-5.8	25.3	50.4*	53.8*	37.9*
CC1=Nc2ccccc2/C1=C/c1sc(=N)n(-c2nccs2)c1O	56.8	111.3*	40.9	-2.2	62.6*	99.3*	67.0*	21.8
COc1cc(/C=N/NC(N)=O)ccc1OCC(=O)Nc1cc(C)c(C)cc1Br	0.1	6.6	10.4	10.6	-9.1	81.4*	49.5*	105.6*
N/C(Cc1ccc(Cl)cc1)=N\OC(=O)c1ccc2ccccc2c1	2.8	-4.6	18.4	-3.7	14.9	99.4*	5.9	.
O=C(CSc1ccccn1)Nc1cccc2ccccc12	2.3	-10.0	6.8	15.9	-8.7	8.8	.	.
O=C(CCc1nc2ccccc2c(=O)[nH]1)Nc1nnc(SCc2ccc(F)cc2)s1	-1.6	-12.2	12.5	2.3	-0.3	14.2	.	.
CCOC(=O)C1=C(N)Oc2ccc3ccccc3c2C1c1cccc(O)c1 (centres undefined)	47.1	59.1	7.5	2.9	20.3	37.2	.	.
